According to ChEMBL document CHEMBL4382192, “Discovery of a potent dual ALK and EGFR T790M inhibitor” (Eur J Med Chem, 2017):

Assays:
[1] = target: Serine/threonine-protein kinase Chk1 (Homo sapiens) (UniProt O14757); test: Binding affinity to wild-type human partial length CHEK1 (M1 to G289 residues) expressed in bacterial expression system assessed as residual binding level at 1 uM by Kinomescan method relative to control
[2] = target: Eukaryotic translation initiation factor 2-alpha kinase 1 (Homo sapiens) (UniProt Q9BQI3); test: Binding affinity to wild-type human partial length EIF2AK1 (Q147 to E603 residues) expressed in mammalian expression system assessed as residual binding level at 1 uM by Kinomescan method relative to control
[3] = target: Tyrosine-protein kinase Fer (Homo sapiens) (UniProt P16591); test: Binding affinity to wild-type human partial length FER (S542 to T822 residues) expressed in bacterial expression system assessed as residual binding level at 1 uM by Kinomescan method relative to control
[4] = test system: Receptor-type tyrosine-protein kinase FLT3 (Homo sapiens), P36888 [D835H]; test: Binding affinity to human partial length FLT3 D835H mutant (V592 to Y969 residues) expressed in bacterial expression system assessed as residual binding level at 1 uM by Kinomescan method relative to control
Outline: (§1)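 Kinome-wide selectivity panel run by the KINOMEscan method, with the test compound at a single concentration of 1 μM. Wild-type and mutant kinases were profiled in the same screen.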

[5] = target: Vascular endothelial growth factor receptor 3 (Homo sapiens) (UniProt P35916); test: Binding affinity to wild-type human partial length FLT4 (E821 to E1196 residues) expressed in bacterial expression system assessed as residual binding level at 1 uM by Kinomescan method relative to control
[6] = target: Inhibitor of nuclear factor kappa-B kinase subunit alpha (Homo sapiens) (UniProt O15111); test: Binding affinity to wild-type human full length IKK-alpha (M1 to E745 residues) expressed in mammalian expression system assessed as residual binding level at 1 uM by Kinomescan method relative to control
Outline: (§2)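 Single-point kinome-wide KINOMEscan binding panel, test compound at 1 μM, run by the provider's standard protocol.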

[7] = target: Interleukin-1 receptor-associated kinase 1 (Homo sapiens) (UniProt P51617); test: Binding affinity to wild-type human partial length IRAK1 (R194 to S712 residues) expressed in mammalian expression system assessed as residual binding level at 1 uM by Kinomescan method relative to control
Sequence of Interleukin-1 receptor-associated kinase 1 (Homo sapiens) (P51617 whole entry, looked up, the tested form may be a part): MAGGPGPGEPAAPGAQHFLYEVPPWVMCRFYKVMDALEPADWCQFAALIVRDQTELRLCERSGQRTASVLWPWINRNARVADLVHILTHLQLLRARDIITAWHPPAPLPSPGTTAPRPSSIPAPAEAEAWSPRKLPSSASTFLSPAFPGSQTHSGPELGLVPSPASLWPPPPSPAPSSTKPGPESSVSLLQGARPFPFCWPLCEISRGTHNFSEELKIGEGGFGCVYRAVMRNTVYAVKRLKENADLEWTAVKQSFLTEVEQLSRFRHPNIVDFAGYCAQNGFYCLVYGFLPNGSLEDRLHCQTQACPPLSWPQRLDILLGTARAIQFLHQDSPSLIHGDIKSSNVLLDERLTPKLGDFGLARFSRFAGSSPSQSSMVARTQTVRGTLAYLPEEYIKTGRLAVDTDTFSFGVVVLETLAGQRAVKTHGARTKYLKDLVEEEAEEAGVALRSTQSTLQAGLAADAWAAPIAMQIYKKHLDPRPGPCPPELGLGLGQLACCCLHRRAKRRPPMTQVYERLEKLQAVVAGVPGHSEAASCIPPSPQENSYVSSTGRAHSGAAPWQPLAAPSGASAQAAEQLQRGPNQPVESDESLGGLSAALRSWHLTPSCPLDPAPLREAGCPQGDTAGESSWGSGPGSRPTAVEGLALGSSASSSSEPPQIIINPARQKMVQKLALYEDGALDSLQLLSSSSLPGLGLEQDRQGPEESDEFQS

[8] = target: MAP/microtubule affinity-regulating kinase 3 (Homo sapiens) (UniProt P27448); test: Binding affinity to wild-type human full length MARK3 (M1 to L729 residues) expressed in bacterial expression system assessed as residual binding level at 1 uM by Kinomescan method relative to control; outline: as §2
[9] = target: MAP/microtubule affinity-regulating kinase 4 (Homo sapiens) (UniProt Q96L34); test: Binding affinity to wild-type human partial length MARK4 (K29 to G340 residues) expressed in bacterial expression system assessed as residual binding level at 1 uM by Kinomescan method relative to control
[10] = target: Dual specificity mitogen-activated protein kinase kinase 7 (Homo sapiens) (UniProt O14733); test: Binding affinity to wild-type human full length MKK7 (M1 to R419 residues) expressed in mammalian expression system assessed as residual binding level at 1 uM by Kinomescan method relative to control; outline: as §2
Sequence of Dual specificity mitogen-activated protein kinase kinase 7 (Homo sapiens) (O14733 whole entry, the tested form may be a part): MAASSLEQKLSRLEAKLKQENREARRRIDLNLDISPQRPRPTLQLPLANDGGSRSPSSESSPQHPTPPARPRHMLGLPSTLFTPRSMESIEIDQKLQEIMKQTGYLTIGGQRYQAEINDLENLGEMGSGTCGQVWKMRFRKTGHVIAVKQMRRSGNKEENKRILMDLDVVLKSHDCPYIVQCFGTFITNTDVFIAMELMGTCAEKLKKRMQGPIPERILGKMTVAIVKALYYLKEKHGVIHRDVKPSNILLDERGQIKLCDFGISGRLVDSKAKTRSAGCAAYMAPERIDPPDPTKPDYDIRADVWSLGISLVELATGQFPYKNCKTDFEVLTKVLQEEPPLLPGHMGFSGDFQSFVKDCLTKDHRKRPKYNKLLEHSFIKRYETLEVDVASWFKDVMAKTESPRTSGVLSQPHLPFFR

[11] = target: MAP kinase-interacting serine/threonine-protein kinase 2 (Homo sapiens) (UniProt Q9HBH9); test: Binding affinity to wild-type human partial length MKNK2 (G63 to S388 residues) expressed in mammalian expression system assessed as residual binding level at 1 uM by Kinomescan method relative to control
Sequence of MAP kinase-interacting serine/threonine-protein kinase 2 (Homo sapiens) (Q9HBH9 whole entry, looked up, the tested form may be a part): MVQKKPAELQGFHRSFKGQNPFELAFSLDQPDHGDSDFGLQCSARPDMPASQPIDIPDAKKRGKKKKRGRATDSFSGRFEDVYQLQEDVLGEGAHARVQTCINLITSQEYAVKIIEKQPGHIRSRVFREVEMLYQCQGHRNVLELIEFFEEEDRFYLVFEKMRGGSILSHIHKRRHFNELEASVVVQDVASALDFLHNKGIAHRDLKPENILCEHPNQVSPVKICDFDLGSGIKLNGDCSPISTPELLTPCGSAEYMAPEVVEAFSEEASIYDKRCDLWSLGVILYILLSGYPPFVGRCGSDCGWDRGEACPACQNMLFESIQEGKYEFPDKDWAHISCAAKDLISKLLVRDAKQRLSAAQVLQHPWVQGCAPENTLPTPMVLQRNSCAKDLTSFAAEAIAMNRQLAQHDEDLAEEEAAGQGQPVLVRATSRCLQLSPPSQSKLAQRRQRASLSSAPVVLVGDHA

[12] = target: Serine/threonine-protein kinase PAK 3 (Homo sapiens) (UniProt O75914); test: Binding affinity to wild-type human full length PAK3 (M1 to R544 residues) expressed in bacterial expression system assessed as residual binding level at 1 uM by Kinomescan method relative to control; outline: as §2
[13] = target: Serine/threonine-protein kinase PAK 5 (Homo sapiens) (UniProt Q9P286); test: Binding affinity to wild-type human partial length PAK7 (Y400 to H719 residues) expressed in bacterial expression system assessed as residual binding level at 1 uM by Kinomescan method relative to control
[14] = target: Platelet-derived growth factor receptor alpha (Homo sapiens) (UniProt P16234); test: Binding affinity to wild-type human partial length PDGFRA (V575 to D1002 residues) expressed in mammalian expression system assessed as residual binding level at 1 uM by Kinomescan method relative to control
[15] = target: Serine/threonine-protein kinase SIK3 (Homo sapiens) (UniProt Q9Y2K2); test: Binding affinity to wild-type human partial length QSK (A90 to L395 residues) expressed in mammalian expression system assessed as residual binding level at 1 uM by Kinomescan method relative to control
[16] = test system: Proto-oncogene tyrosine-protein kinase receptor Ret (Homo sapiens), P07949 [V804M]; test: Binding affinity to human partial length RET V804M mutant (E713 to D1014 residues) expressed in bacterial expression system assessed as residual binding level at 1 uM by Kinomescan method relative to control; outline: as §1
[17] = target: Ribosomal protein S6 kinase alpha-4 (Homo sapiens) (UniProt O75676); test: Binding affinity to wild-type human partial length N-terminal RPS6KA4 kinase domain 1 expressed in bacterial expression system assessed as residual binding level at 1 uM by Kinomescan method relative to control
[18] = target: Proto-oncogene tyrosine-protein kinase Src (Homo sapiens) (UniProt P12931); test: Binding affinity to wild-type human partial length SRC (L240 to L536 residues) expressed in bacterial expression system assessed as residual binding level at 1 uM by Kinomescan method relative to control
Sequence of Proto-oncogene tyrosine-protein kinase Src (Homo sapiens) (P12931 2-536 limits assumed): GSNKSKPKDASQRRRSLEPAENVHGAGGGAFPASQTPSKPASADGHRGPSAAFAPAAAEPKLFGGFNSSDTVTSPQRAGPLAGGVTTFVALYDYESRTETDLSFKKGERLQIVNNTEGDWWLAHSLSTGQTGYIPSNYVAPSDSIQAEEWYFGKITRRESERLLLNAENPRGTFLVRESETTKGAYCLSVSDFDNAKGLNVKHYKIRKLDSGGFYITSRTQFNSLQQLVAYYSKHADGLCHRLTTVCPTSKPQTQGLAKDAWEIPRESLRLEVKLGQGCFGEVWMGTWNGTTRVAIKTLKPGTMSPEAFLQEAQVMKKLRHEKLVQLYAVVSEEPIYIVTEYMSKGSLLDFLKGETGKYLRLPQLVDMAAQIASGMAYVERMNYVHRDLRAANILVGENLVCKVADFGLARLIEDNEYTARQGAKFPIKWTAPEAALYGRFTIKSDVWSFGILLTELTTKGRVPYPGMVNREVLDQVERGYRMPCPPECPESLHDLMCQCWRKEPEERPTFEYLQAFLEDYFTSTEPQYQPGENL

[19] = target: Tyrosine-protein kinase Srms (Homo sapiens) (UniProt Q9H3Y6); test: Binding affinity to wild-type human partial length SRMS (L208 to P488 residues) expressed in mammalian expression system assessed as residual binding level at 1 uM by Kinomescan method relative to control
[20] = target: Non-receptor tyrosine-protein kinase TNK1 (Homo sapiens) (UniProt Q13470); test: Binding affinity to wild-type human full length TNK1 (M1 to P661 residues) expressed in bacterial expression system assessed as residual binding level at 1 uM by Kinomescan method relative to control
Sequence of Non-receptor tyrosine-protein kinase TNK1 (Homo sapiens) (Q13470 whole entry, the tested form may be a part): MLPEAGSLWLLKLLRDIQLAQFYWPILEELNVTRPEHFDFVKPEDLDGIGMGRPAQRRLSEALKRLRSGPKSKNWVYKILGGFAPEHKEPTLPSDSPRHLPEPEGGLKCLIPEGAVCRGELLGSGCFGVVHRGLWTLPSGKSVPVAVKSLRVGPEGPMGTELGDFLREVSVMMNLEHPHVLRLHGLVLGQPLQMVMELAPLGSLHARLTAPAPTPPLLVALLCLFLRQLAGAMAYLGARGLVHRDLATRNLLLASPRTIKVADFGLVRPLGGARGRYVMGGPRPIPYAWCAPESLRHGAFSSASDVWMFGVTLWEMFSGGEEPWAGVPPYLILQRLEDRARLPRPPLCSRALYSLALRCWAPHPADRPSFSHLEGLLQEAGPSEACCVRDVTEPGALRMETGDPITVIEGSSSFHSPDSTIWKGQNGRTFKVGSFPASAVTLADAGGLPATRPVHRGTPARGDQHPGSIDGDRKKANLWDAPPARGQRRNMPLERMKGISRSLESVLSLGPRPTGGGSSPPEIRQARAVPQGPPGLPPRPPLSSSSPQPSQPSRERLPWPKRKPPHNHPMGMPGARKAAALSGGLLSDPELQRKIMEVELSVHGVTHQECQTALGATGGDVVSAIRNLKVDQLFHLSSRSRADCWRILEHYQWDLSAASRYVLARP

[21] = target: Activated CDC42 kinase 1 (Homo sapiens, UniProt Q07912); test: Binding affinity to wild-type human partial length TNK2 (S159 to D474 residues) expressed in bacterial expression system assessed as residual binding level at 1 uM by Kinomescan method relative to control
[22] = target: Dual specificity protein kinase TTK (Homo sapiens) (UniProt P33981); test: Binding affinity to wild-type human partial length TTK (N505 to V798 residues) expressed in bacterial expression system assessed as residual binding level at 1 uM by Kinomescan method relative to control
Sequence of Dual specificity protein kinase TTK (Homo sapiens) (P33981 whole entry, the tested form may be a part): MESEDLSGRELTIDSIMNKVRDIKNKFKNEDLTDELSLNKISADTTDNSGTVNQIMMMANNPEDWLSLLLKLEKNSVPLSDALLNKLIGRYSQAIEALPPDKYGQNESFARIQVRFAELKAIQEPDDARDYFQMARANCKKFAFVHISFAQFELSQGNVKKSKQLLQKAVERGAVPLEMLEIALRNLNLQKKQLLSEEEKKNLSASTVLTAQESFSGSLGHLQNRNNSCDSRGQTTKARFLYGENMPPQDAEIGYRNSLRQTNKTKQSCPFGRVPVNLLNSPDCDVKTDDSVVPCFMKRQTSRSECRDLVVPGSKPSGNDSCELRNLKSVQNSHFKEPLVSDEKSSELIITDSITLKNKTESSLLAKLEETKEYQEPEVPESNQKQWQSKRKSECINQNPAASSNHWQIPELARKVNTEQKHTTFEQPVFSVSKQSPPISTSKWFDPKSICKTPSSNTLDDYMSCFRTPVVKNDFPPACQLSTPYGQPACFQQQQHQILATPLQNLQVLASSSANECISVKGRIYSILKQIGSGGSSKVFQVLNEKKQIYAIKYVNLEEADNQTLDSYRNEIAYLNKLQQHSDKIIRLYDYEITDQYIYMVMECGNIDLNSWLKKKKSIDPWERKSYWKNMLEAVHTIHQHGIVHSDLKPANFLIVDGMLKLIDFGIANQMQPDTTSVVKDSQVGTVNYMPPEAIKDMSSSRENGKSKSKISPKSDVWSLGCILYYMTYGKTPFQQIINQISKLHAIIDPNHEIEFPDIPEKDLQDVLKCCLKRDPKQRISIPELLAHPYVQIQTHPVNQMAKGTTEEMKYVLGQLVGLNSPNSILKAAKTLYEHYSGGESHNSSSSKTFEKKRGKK

[23] = target: Serine/threonine-protein kinase 32C (Homo sapiens) (UniProt Q86UX6); test: Binding affinity to wild-type human partial length YANK3 (M68 to G486 residues) expressed in bacterial expression system assessed as residual binding level at 1 uM by Kinomescan method relative to control
[24] = target: Receptor tyrosine-protein kinase erbB-4 (Homo sapiens, UniProt Q15303); test: Inhibition of recombinant N-terminal GST-tagged human ErbB4 cytoplasmic domain expressed in baculovirus expression system by Z-LYTE assay
Sequence of Receptor tyrosine-protein kinase erbB-4 (Q15303 whole entry, the tested form may be a part): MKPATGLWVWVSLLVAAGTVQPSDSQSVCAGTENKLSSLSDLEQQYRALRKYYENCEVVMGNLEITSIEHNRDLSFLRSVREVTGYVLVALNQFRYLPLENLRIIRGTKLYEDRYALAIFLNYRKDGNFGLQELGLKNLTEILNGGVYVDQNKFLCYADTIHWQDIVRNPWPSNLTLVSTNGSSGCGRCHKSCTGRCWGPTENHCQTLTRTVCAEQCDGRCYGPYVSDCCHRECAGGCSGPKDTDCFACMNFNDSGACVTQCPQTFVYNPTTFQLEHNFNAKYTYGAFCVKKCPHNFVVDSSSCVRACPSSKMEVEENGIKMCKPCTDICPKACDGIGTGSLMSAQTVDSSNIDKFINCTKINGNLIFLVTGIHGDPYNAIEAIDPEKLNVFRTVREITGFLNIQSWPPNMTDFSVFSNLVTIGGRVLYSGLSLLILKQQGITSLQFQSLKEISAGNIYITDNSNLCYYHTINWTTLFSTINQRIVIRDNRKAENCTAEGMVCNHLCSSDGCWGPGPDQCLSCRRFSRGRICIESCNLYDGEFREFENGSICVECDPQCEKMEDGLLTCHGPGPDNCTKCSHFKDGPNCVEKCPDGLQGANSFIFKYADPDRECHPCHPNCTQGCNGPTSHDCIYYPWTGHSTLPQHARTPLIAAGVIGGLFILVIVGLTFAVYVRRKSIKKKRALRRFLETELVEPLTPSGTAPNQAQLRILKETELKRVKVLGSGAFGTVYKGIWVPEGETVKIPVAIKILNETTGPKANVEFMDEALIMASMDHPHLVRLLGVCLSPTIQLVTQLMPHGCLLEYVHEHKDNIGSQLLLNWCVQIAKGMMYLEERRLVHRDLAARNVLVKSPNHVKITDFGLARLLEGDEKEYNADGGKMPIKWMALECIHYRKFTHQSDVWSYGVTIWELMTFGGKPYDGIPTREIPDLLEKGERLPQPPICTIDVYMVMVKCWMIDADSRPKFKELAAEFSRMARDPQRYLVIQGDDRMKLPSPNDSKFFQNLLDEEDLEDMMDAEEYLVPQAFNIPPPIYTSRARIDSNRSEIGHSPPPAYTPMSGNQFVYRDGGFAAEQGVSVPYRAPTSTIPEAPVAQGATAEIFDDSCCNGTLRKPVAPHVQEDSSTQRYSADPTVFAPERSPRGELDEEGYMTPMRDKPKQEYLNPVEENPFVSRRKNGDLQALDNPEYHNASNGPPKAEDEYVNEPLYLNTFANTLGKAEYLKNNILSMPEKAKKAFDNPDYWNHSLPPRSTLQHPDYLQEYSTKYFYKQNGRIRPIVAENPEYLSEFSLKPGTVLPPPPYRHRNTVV

C=CC(=O)Nc1cc(Nc2ncc(Cl)c(Nc3ccccc3S(=O)(=O)C(C)C)n2)c(OC)cc1N(C)CCN(C)C
Activity [1]: 99%
Activity [2]: 72%
Activity [3]: 0%
Activity [4]: 1.6%
Activity [5]: 36%
Activity [6]: 96%
Activity [7]: 21%
Activity [8]: 33%
Activity [9]: 6%
Activity [10]: 77%
Activity [11]: 26%
Activity [12]: 23%
Activity [13]: 79%
Activity [14]: 83%
Activity [15]: 61%
Activity [16]: 15%
Activity [17]: 99%
Activity [18]: 34%
Activity [19]: 6.5%
Activity [20]: 3.3%
Activity [21]: 0.15%
Activity [22]: 29%
Activity [23]: 13%
IC50 [24]: 3 nM
